Experimental data from ChEMBL document CHEMBL1165943, “Design and synthesis of new anticancer pyrimidines with multiple-kinase inhibitory effect” (Bioorg Med Chem, 2010).

Experiments:
[1] = tested on: OVCAR-8; assay: Cytotoxicity against human OVCAR8 cells assessed as cell growth at 100 nM after 48 hrs by sulforhodamine B assay; format: functional; conditions: OVCAR-8, 48 h, read-out: Activity
[2] = tested on: SK-MEL-5; assay: Growth inhibition of human SK-MEL-5 cells after 48 hrs by sulforhodamine B assay; format: functional, cell-based; conditions: for CC50: read-out: LC50 (the source's name)
Procedure, shortened: (§1)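 Cells grown in RPMI 1640 with 5% FBS and 2 mM L-glutamine, seeded at 5,000–40,000 cells/well according to doubling time. After 24 h, time-zero plates are TCA-fixed. Five concentrations (10-fold or ½log dilutions, DMSO stocks) are applied for 48 h at 37 °C, 5% CO₂. Cells are TCA-fixed, SRB-stained and read at 515 nm. IC₅₀ is taken from [(Ti−Tz)/(C−Tz)]×100 = 50.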

[3] = tested on: SK-MEL-2; assay: Cytotoxicity against human SK-MEL-2 cells assessed as cell growth at 100 nM after 48 hrs by sulforhodamine B assay; format: functional; conditions: SK-MEL-2, 48 h, read-out: Activity
[4] = tested on: KM12; assay: Cytotoxicity against human KM12 cells assessed as cell growth at 100 nM after 48 hrs by sulforhodamine B assay; format: functional; conditions: KM12, 48 h, read-out: Activity
[5] = tested on: Malme-3M; assay: Cytotoxicity against human MALME-3M cells assessed as cell growth at 0.001 uM after 48 hrs by sulforhodamine B assay; format: functional; conditions: read-out: Activity
[6] = tested on: SK-MEL-5; assay: Cytotoxicity against human SK-MEL-5 cells assessed as cell growth at 10 uM after 48 hrs by sulforhodamine B assay; format: functional; conditions: SK-MEL-5, 48 h, read-out: Activity
[7] = tested on: UACC-257; assay: Cytotoxicity against human UACC257 cells assessed as cell growth at 100 nM after 48 hrs by sulforhodamine B assay; format: functional; conditions: UACC-257, 48 h, read-out: Activity
[8] = tested on: A498; assay: Cytotoxicity against human A498 cells assessed as cell growth at 10 uM after 48 hrs by sulforhodamine B assay; format: functional; conditions: A498, 48 h, read-out: Activity
Procedure, shortened: (§2)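 Cells grown in RPMI 1640 with 5% FBS and 2 mM L-glutamine, seeded at 5,000–40,000 cells/well by doubling time. Time-zero plates TCA-fixed after 24 h. Five concentrations (10-fold or half-log dilutions from DMSO stock) added; 48 h at 37 °C, 5% CO2. Cold TCA fixation (final 10%, 60 min, 4 °C), 0.4% SRB stain, dye solubilized in 10 mM trizma base, A515.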

[9] = tested on: A549; assay: Cytotoxicity against human A549 cells assessed as cell growth at 0.01 uM after 48 hrs by sulforhodamine B assay; format: functional; conditions: A549, 48 h, read-out: Activity; procedure, shortened: as §2
[10] = tested on: T47D; assay: Growth inhibition of human T47D cells after 48 hrs by sulforhodamine B assay; format: functional, cell-based; procedure, shortened: as §1
[11] = tested on: HT-29; assay: Cytotoxicity against human HT-29 cells assessed as cell growth at 100 nM after 48 hrs by sulforhodamine B assay; format: functional; conditions: HT-29, 48 h, read-out: Activity
[12] = tested on: OVCAR-4; assay: Cytotoxicity against human OVCAR4 cells assessed as cell growth at 100 nM after 48 hrs by sulforhodamine B assay; format: functional; conditions: OVCAR-4, 48 h, read-out: Activity
[13] = tested on: HL-60(TB); assay: Cytotoxicity against human HL-60(TB) cells assessed as cell growth at 1 uM after 48 hrs by sulforhodamine B assay; format: functional; conditions: HL-60, 48 h, read-out: Activity
Procedure, shortened: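 Five-concentration HL-60(TB) test in RPMI 1640 with 5% FBS and 2 mM L-glutamine. Cells are plated at 5,000–40,000/well and a TCA-fixed time-zero plate is read at drug addition after 24 h. Drug is dissolved in DMSO and given as five 10-fold or ½log dilutions for 48 h at 37 °C, 5% CO2. Settled cells are fixed with TCA, stained with SRB and read at 515 nm.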

[14] = tested on: MDA-MB-468; assay: Cytotoxicity against human MDA-MB-468 cells assessed as cell growth at 0.001 uM after 48 hrs by sulforhodamine B assay; format: functional; conditions: MDA-MB-468, 48 h, read-out: Activity
[15] = tested on: UO-31; assay: Cytotoxicity against human UO31 cells assessed as cell growth at 10 uM after 48 hrs by sulforhodamine B assay; format: functional; conditions: UO-31, 48 h, read-out: Activity
[16] = tested on: T47D; assay: Cytotoxicity against human T47D cells assessed as cell growth at 100 nM after 48 hrs by sulforhodamine B assay; format: functional; conditions: read-out: Activity
[17] = tested on: SK-OV-3; assay: Cytotoxicity against human SKOV3 cells assessed as cell growth at 1 uM after 48 hrs by sulforhodamine B assay; format: functional; conditions: SK-OV-3, 48 h, read-out: Activity
[18] = tested on: SK-OV-3; assay: Growth inhibition of human SKOV3 cells after 48 hrs by sulforhodamine B assay; format: functional, cell-based; conditions: SK-OV-3, 48 h; procedure, shortened: as §1
[19] = tested on: K562; assay: Cytotoxicity against human K562 cells assessed as cell growth at 100 nM after 48 hrs by sulforhodamine B assay; format: functional; conditions: K562, 48 h, read-out: Activity
[20] = tested on: 786-0; assay: Cytotoxicity against human 786-0 cells assessed as cell growth at 1 uM after 48 hrs by sulforhodamine B assay; format: functional; conditions: 786-0, 48 h, read-out: Activity; procedure, shortened: as §2
[21] = tested on: OVCAR-5; assay: Cytotoxicity against human OVCAR5 cells assessed as cell growth at 1 uM after 48 hrs by sulforhodamine B assay; format: functional; conditions: OVCAR-5, 48 h, read-out: Activity
[22] = tested on: NCI/ADR-RES; assay: Cytotoxicity against human NCI/ADR-RES cells assessed as cell growth at 1 uM after 48 hrs by sulforhodamine B assay; format: functional; conditions: read-out: Activity
[23] = tested on: MOLT-4; assay: Growth inhibition of human MOLT4 cells after 48 hrs by sulforhodamine B assay; format: functional, cell-based; conditions: MOLT-4, 48 h; for CC50: read-out: LC50 (the source's name); procedure, shortened: as §1
[24] = tested on: KM12; assay: Cytotoxicity against human KM12 cells assessed as cell growth at 0.001 uM after 48 hrs by sulforhodamine B assay; format: functional; conditions: KM12, 48 h, read-out: Activity
[25] = tested on: SNB-19; assay: Cytotoxicity against human SNB19 cells assessed as cell growth at 0.001 uM after 48 hrs by sulforhodamine B assay; format: functional; conditions: SNB-19, 48 h, read-out: Activity
[26] = tested on: SNB-19; assay: Cytotoxicity against human SNB19 cells assessed as cell growth at 0.01 uM after 48 hrs by sulforhodamine B assay; format: functional; conditions: SNB-19, 48 h, read-out: Activity
[27] = tested on: NCI-H322M; assay: Growth inhibition of human NCI-H322M cells after 48 hrs by sulforhodamine B assay; format: functional, cell-based; conditions: for CC50: read-out: LC50 (the source's name); procedure, shortened: as §1
[28] = tested on: NCI-H522; assay: Cytotoxicity against human NCI-H522 cells assessed as cell growth at 0.001 uM after 48 hrs by sulforhodamine B assay; format: functional; conditions: NCI-H522, 48 h, read-out: Activity
[29] = tested on: A549; assay: Cytotoxicity against human A549 cells assessed as cell growth at 10 uM after 48 hrs by sulforhodamine B assay; format: functional; conditions: A549, 48 h, read-out: Activity; procedure, shortened: as §2

CC(=O)c1ccccc1-c1ccc(-c2ccnc(NC(=O)Nc3cc(N4CCOCC4)cc(C(F)(F)F)c3)n2)cn1
growth at 0.1 µM [1]: 66%
TGI ([2]; Homo sapiens, SK-MEL-5, 48 h): > 100 µM
CC50 ([2]; Homo sapiens, SK-MEL-5, 48 h): > 100 µM
IC50 ([2]; sk-mel-5): Not Active
growth at 0.1 µM [3]: 102%
growth at 0.1 µM [4]: 89%
growth at 0.001 µM [5]: 94%
growth at 10 µM [6]: 68%
growth at 0.1 µM [7]: 83%
growth at 10 µM [8]: 98%
growth at 0.01 µM [9]: 102%
GI50 [10]: > 100 µM
IC50 [10]: > 100 µM
LC50 (lethal concentration, 50% net cell kill) [10]: > 100 µM
TGI [10]: > 100 µM
growth at 0.1 µM [11]: 98%
growth at 0.1 µM [12]: 92%
growth at 1 µM [13]: 88%
growth at 0.001 µM [14]: 97%
growth at 10 µM [15]: 86%
growth at 0.1 µM [16]: 8.3%
growth at 1 µM [17]: 48%
GI50 [18]: > 100 µM
IC50 [18]: 9.42 µM
LC50 (concentration giving 50% net cell kill) [18]: > 100 µM
TGI [18]: > 100 µM
growth at 0.1 µM [19]: 69%
growth at 1 µM [20]: 55%
growth at 1 µM [21]: 96%
growth at 1 µM [22]: 50%
GI50 [23]: > 100 µM
IC50 [23]: > 100 µM
TGI [23]: > 100 µM
CC50 [23]: > 100 µM
growth at 0.001 µM [24]: 103%
growth at 0.001 µM [25]: 98%
growth at 0.01 µM [26]: 98%
GI50 [27]: > 100 µM
IC50 [27]: > 100 µM
TGI [27]: > 100 µM
CC50 [27]: > 100 µM
growth at 0.001 µM [28]: 91%
growth at 10 µM [29]: 74%

CC(=O)Nc1cccc(-c2ccc(-c3ccnc(NC(=O)Nc4cc(C(F)(F)F)cc(C(F)(F)F)c4)n3)cn2)c1.Cl
growth at 0.1 µM [1]: 85%
GI50 ([2]; Homo sapiens, SK-MEL-5, 48 h): 1.35 µM
TGI ([2]; Homo sapiens, SK-MEL-5, 48 h): 2.64 µM
IC50 ([2]; Homo sapiens, SK-MEL-5, 48 h, read-out: IC50): 1.35 µM
CC50 ([2]; Homo sapiens, SK-MEL-5, 48 h): 5.13 µM
growth at 0.1 µM [3]: 96%
growth at 0.1 µM [4]: 92%
growth at 0.001 µM [5]: 92%
growth at 10 µM [6]: 100%
growth at 0.1 µM [7]: 78%
growth at 10 µM [8]: -77%
growth at 0.01 µM [9]: 67%
GI50 [10]: 0.619 µM
IC50 [10]: 0.619 µM
LC50 (lethal concentration, 50% net cell kill) [10]: > 100 µM
TGI [10]: 8.43 µM
growth at 0.1 µM [11]: 101%
growth at 0.1 µM [12]: 61%
growth at 1 µM [13]: 28%
growth at 0.001 µM [14]: 99%
growth at 10 µM [15]: -75%
growth at 0.1 µM [16]: 42%
growth at 1 µM [17]: 65%
GI50 [18]: 13.1 µM
IC50 [18]: 13.1 µM
LC50 (concentration giving 50% net cell kill) [18]: 78.8 µM
TGI [18]: 32.2 µM
growth at 0.1 µM [19]: 69%
growth at 1 µM [20]: 25%
growth at 1 µM [21]: 62%
growth at 1 µM [22]: 17%
GI50 [23]: 1.98 µM
IC50 [23]: 1.98 µM
TGI [23]: > 100 µM
CC50 [23]: > 100 µM
growth at 0.001 µM [24]: 99%
growth at 0.001 µM [25]: 95%
growth at 0.01 µM [26]: 96%
GI50 [27]: 2.17 µM
IC50 [27]: 2.17 µM
TGI [27]: 14.6 µM
CC50 [27]: 68.8 µM
growth at 0.001 µM [28]: 86%
growth at 10 µM [29]: -86%
